Screening results (PubChem)
Sampled rows, rich in hits. Any-hit rate of the full collection: about 3%.
MEKK3 PB1 HTS: raises or lowers MEK5 binding to the human MEKK3 PB1 domain. bead-based flow cytometry, Alexa488-MEK5 binding to MEKK3; actives lie on both sides; 0 = blocked by unlabeled MEK5, 100 = vehicle. binding response (% of control), % at 10 µM. 290,000 compounds, 1.4% hits. AID 1529;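 active = binding response more than 3 SD above or below the average of its plate-row segment, actives on both sides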;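 note: Alexa488 bead fluorescence after subtracting the streptavidin-only scavenger bead signal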
Target sequence (Q99759 whole entry, looked up, the tested form may be a part): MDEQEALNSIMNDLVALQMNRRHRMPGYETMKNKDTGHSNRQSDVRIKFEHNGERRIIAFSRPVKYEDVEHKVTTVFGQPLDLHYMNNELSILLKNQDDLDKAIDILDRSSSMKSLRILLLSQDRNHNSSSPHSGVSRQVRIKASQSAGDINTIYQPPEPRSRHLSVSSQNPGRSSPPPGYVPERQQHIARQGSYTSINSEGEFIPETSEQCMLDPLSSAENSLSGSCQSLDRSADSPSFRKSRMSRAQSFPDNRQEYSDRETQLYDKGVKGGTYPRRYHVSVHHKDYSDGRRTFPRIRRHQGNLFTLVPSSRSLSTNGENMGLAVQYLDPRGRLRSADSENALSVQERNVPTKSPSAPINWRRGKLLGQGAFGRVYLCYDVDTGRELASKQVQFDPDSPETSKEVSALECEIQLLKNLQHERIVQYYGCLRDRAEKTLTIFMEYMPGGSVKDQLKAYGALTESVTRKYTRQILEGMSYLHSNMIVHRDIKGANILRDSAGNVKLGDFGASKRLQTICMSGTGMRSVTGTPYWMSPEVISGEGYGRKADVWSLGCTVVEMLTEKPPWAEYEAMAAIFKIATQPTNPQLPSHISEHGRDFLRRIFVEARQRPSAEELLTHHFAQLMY
MEKK2mut PB1 HTS: signal of MEK5 binding to mutant human MEKK2 PB1 domain; 290,000 compounds, 0.35% hits; bead flow cytometry, Alexa488-MEK5 binding to MEKK2 mutant; percent response, % at 10 µM; in the data active = percent response above about 24%, passing the limit was not always enough
UCH37 inh: blocks the human deubiquitinase UCH37; purified proteasome/UCH37, Ub-AMC cleavage fluorescence; Q9Y5K5; inhibition, % (no concentration beside the values); 330,000 compounds, 0.33% hits;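 active = mean inhibition over replicate wells above about 20%, limit read from the data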;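 note: 0% = compound-free wells with enzyme and 100% = wells lacking proteasome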
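system = Proteasome-associated human UCH37 deubiquitinase | amount = 0.15 nM proteasome as dispensed | medium = pH 7.4 Tris-HCl (50 mM) with ovalbumin, ATP-MgCl2, DTT | incubation = 30 min preincubation with enzyme, 25 min cleavage at room temperature | detection = AMC fluorescence 355/460 nm | read-out basis = percent inhibition | controls = no-proteasome and no-compound wells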
MEKK2wt PB1 HTS: raises or lowers MEK5 binding to wildtype human MEKK2 PB1 domain; bead flow cytometry, Alexa488-MEK5 binding to MEKK2 WT; actives lie on both sides; Q9Y2U5; 290,000 compounds, 1.1% hits; binding response (% of control), % at 10 µM; in the data active = binding response below about 67% or above about 130%
UBC13 inh: blocks human UBC13 polyubiquitin chain formation; 330,000 compounds, 0.47% hits; P61088; inhibition, % at 20 µM; TR-FRET; AID 485273; in the data active = inhibition above about 45%, passing the limit was not always enough
Apaf1 inhib: blocks human Apaf-1 apoptosome activity | O14727 | reconstituted apoptosome caspase-3 activity, DEVD-Rh110 fluorescence | inhibition, % at 20 µM | 330,000 compounds, 0.71% hits | AID 489030; active = inhibition of at least 40% at 20 µM;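 note: plate controls were DMSO wells for no effect and DEVD-CHO caspase inhibitor wells for full effect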
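System – cell-free apoptosome with Apaf-1, procaspase-3 and caspase-9 · Buffer or medium – pH 7.5 Hepes buffer with CHAPS, BSA, DTT · Also added – cytochrome c with DEVD-Rh110 · Times – 30 min compound preincubation, 50 min activation, room temperature · Technique – Rh110 fluorescence intensity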
MEKK2wt confirm: raises or lowers MEK5 binding to wildtype human MEKK2, retest; shares compounds with MEKK3 PB1 HTS; bead flow cytometry, Alexa488-MEK5 binding to MEKK2 WT; actives lie on both sides; binding response (% of control), % at 10 µM; 5,900 compounds, 2.4% hits; in the data active = binding response below about 16% or above about 210%; inactive = in between
MEKK2mut-MEK5: signal of MEK5 binding to mutant human MEKK2, retest; 5,900 compounds, 2% hits; percent response, % at 10 µM; shares compounds with MEKK3 PB1 HTS; bead flow cytometry, Alexa488-MEK5 binding to MEKK2 mutant; AID 1893; in the data active = percent response mostly above about 71%, no sharp cut-off; inactive = mostly below about 38%;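 note: higher means compound restores mutant binding toward wildtype level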
MEKK3-MEK5 inh: confirmation of inhibitors of MEK5 binding to human MEKK3; shares compounds with MEKK3 PB1 HTS; bead flow cytometry, Alexa488-MEK5 binding to MEKK3; hits give low values; binding response (% of control), % at 10 µM; 5,900 compounds, 1.8% hits; AID 1894;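 active = binding response below 72% of control, or above a set upper limit, though filed actives all read lower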;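 note: 100% = DMSO only wells and 0% = binding blocked by excess unlabeled MEK5; lower values mean stronger disruption of MEK5 binding to MEKK3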
The depositor's hits bear a star; . = no result shown; [ ] = dose if it differs, or a comment.

SMILES | MEKK3 PB1 HTS | MEKK2mut PB1 HTS | UCH37 inh | MEKK2wt PB1 HTS | UBC13 inh | Apaf1 inhib | MEKK2wt confirm | MEKK2mut-MEK5 | MEKK3-MEK5 inh
O=C(O)c1cccc(NN=Cc2ccc(F)c(F)c2)c1 | . | . | 7 | . | . | . | . | . | .
Cc1cccc(-n2ccnc2CN2CCN(C3CCCC3)C(CCO)C2)c1 (stereo not given) | 105 | 8 | 3 | 107 | -10 | -10 | . | . | .
C/C=C1\COC(C(=O)NCCCN2CCCC2=O)(C(F)(F)F)C=C1C=C(C)C (stereo not given) | 78*[inhibitor] | -7 | 0 | 85 | -6 | -2 | 105 | 19 | 107
C=CCNC(=O)/C(=C/c1ccc(Br)cc1)NC(=O)c1ccccc1OC | 90 | -13 | 1 | 82 | -10 | 1 | . | . | .
COCCNC(=O)Cn1c(=O)n(CCCCCC(=O)Nc2ccccc2)c(=O)c2sccc21 | 135* | 1 | 2 | 107 | -2 | 0 | 104 | 1 | 103
COc1ccc(C=NNc2nc(Nc3ccccc3)nc(N3CCCCC3)n2)c(OC)c1 | . | . | 3 | . | . | . | . | . | .
COc1cc(NC(=O)C2COc3ccccc3O2)c(OC)cc1Cl (stereo not given) | 101 | -4 | 5 | 96 | 6 | 17 | . | . | .
Cc1sc2cc3c(c(C(=O)c4ccccc4)[n+]2c1C)-c1cccc2cccc-3c12 | 90 | 0 | 7 | 93 | . | . | . | . | .
Clc1ccc(OCCCNCc2ccccc2)c2ccccc12 | 117 | 28* | 10 | 253* | 32 | 27 | 161 | 29 | 102
CCOc1ccc(CCNC(=O)C2CCC(=O)N2CCc2ccccc2)cc1OCC (stereo not given) | 2.0*[inhibitor] | -26 | 1 | -1.0*[inhibitor] | 14 | -12 | 96 | -5 | 100
CN(C(=O)COC(=O)CN1C(=O)c2ccccc2C1=O)c1c(N)n(Cc2ccccc2)c(=O)[nH]c1=O | . | . | . | . | -6 | 5 | . | . | .
CC(C)CC1NC(=O)N(CCCCN2C(=O)c3ccccc3C2=O)C1=O (stereo not given) | 135* | 4 | 1 | 121 | 9 | 3 | 107 | 9 | 109
Cc1n[nH]c(C)c1N1C(=O)c2cccc3c(N4CCCCCC4)ccc(c23)C1=O | 113 | 40* | 10 | 67*[inhibitor] | -226 | 7 | 91 | -7 | 96
Cc1ccc(NC(=O)OCCN2CCN(Cc3ccccc3)CCC2=O)cc1C | 99 | -3 | -1 | 101 | 8 | 13 | . | . | .
C=C(C)CN=c1scc(C)n1/N=C/c1ccco1 | 77*[inhibitor] | -9 | . | 85 | -12 | 6 | 73 | -11 | 73
CCOc1ccc(NC(=O)C2CC(=O)N(CCc3ccccc3)C2)cc1OC (stereo not given) | . | . | 5 | . | 10 | 1 | . | . | .
COC(=O)c1ccccc1OS(=O)(=O)N(C)C | 104 | 2 | 4 | 102 | -5 | -1 | . | . | .
CN1CCN(c2nc3cc(C(F)(F)F)ccc3n3cccc23)CC1 | 103 | 4 | 1 | 140* | 8 | 32 | 135 | 19 | 109
O=C(CNS(=O)(=O)c1ccc2ccccc2c1)OCC(=O)c1ccc(Br)s1 | 98 | -1 | 3 | 94 | -20 | 10 | . | . | .
Cn1cc(S(=O)(=O)N2CCOCC2)cc1C(=O)NCCc1ccccc1 | 101 | 1 | 3 | 103 | 8 | -7 | . | . | .
COc1cccc(CN2CCN(Cc3ccc(O)cc3)CC2CCO)c1 (stereo not given) | 46*[inhibitor] | -18 | 4 | 65 | -1 | -6 | 113 | 16 | 111
Cc1cc2[nH]c3c(c[n+](C)c4ccccc34)c2cc1C | 61 | -2 | -50 | 144* | 64* | 28 | 201 | 73* | 113
